Assay results reported in ChEMBL document CHEMBL4602707, “Synthesis and Structure-Activity Relationship of Pyxinol Derivatives as Novel Anti-Inflammatory Agents” (ACS Med Chem Lett, 2020).
The source made the active and inactive calls. The calls are words filed in the database; no cut-off is given here.

These molecules were tested on RAW264.7 (assay: Cytotoxicity against LPS-stimulated mouse RAW264.7 cells at 20 uM after 24 hrs by MTT assay). Settings: raw264.7, 24 h.
Type: cell-based
Outline: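 RAW264.7 cells co-treated with test agent (20 μM) and LPS (1 μg/mL) for 24 h; survival read by MTT. Mean ± SD, n = 3; significance versus control group.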
For `CC(C)(O)[C@@H]1CC[C@@](C)([C@H]2CC[C@]3(C)[C@@H]2[C@H](O)C[C@@H]2[C@@]4(C)CC/C(=N\O)C(C)(C)[C@@H]4CC[C@]23C)O1`, the Activity was “Non-Toxic”.
With `CCCCCC(=O)O[C@H]1CC[C@]2(C)[C@H]3C[C@@H](O)[C@@H]4[C@@H]([C@]5(C)CC[C@@H](C(C)(C)O)O5)CC[C@@]4(C)[C@]3(C)CC[C@H]2C1(C)C` the Activity was “Non-Toxic”.
For `CC(C)(O)[C@H]1CC[C@@](C)([C@H]2CC[C@]3(C)[C@@H]2C(=O)C[C@@H]2[C@@]4(C)CCC(=O)C(C)(C)[C@@H]4CC[C@]23C)O1`, the Activity was “Non-Toxic”.
In the case of `CC(C)(O)[C@H]1CC[C@@](C)([C@H]2CC[C@]3(C)[C@@H]2[C@H](O)C[C@@H]2[C@@]4(C)CC[C@H](O)C(C)(C)[C@@H]4CC[C@]23C)O1`, the Activity is reported as “Non-Toxic”.
With `CC(C)(O)[C@@H]1CC[C@@](C)([C@H]2CC[C@]3(C)[C@@H]2[C@H](O)C[C@@H]2[C@@]4(C)CCC(=O)C(C)(C)[C@@H]4CC[C@]23C)O1` the Activity was “Non-Toxic”.
With `CC(C)(O[Si](C)(C)C(C)(C)C)[C@H]1CC[C@@](C)([C@H]2CC[C@]3(C)[C@@H]2[C@H](O)C[C@@H]2[C@@]4(C)CC[C@H](O)C(C)(C)[C@@H]4CC[C@]23C)O1` the Activity was “Non-Toxic”.
`CC(C)(O)[C@H]1CC[C@@](C)([C@H]2CC[C@]3(C)[C@@H]2C(=O)C[C@@H]2[C@@]4(C)CC[C@H](O)C(C)(C)[C@@H]4CC[C@]23C)O1` was tested, and the Activity was “Non-Toxic”.
For `CCCCCC(=O)O[C@H]1CC[C@]2(C)[C@H]3C[C@@H](O)[C@@H]4[C@@H]([C@]5(C)CC[C@H](C(C)(C)O)O5)CC[C@@]4(C)[C@]3(C)CC[C@H]2C1(C)C`, the Activity was “Non-Toxic”.
For `CC(C)(O)[C@H]1CC[C@@](C)([C@H]2CC[C@]3(C)[C@@H]2[C@H](O)C[C@@H]2[C@@]4(C)CC[C@@H](N)C(C)(C)[C@@H]4CC[C@]23C)O1`, the Activity was “Non-Toxic”.

These molecules were tested on RAW264.7 (assay: Antiinflammatory activity in mouse RAW264.7 cells assessed as inhibition of LPS-induced NO production at 20 uM after 24 hrs by Griess method). Settings: not given.
Type: functional, cell-based
Outline: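 RAW264.7 cells co-treated with test agent (20 μM) and LPS (1 μg/mL) for 24 h. NO released to medium measured by Griess assay. Hydrocortisone sodium succinate (20 μM) positive control. Mean ± SD, n = 3; significance versus control.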
In the case of `CC(C)(O)[C@H]1CC[C@@](C)([C@H]2CC[C@]3(C)[C@@H]2[C@@H](O)C[C@@H]2[C@@]4(C)CC[C@H](O)C(C)(C)[C@@H]4CC[C@]23C)O1`, the inhibition is reported as “inactive”.
`CC(C)(O)[C@@H]1CC[C@@](C)([C@H]2CC[C@]3(C)[C@@H]2[C@H](O)C[C@@H]2[C@@]4(C)CC/C(=N\O)C(C)(C)[C@@H]4CC[C@]23C)O1` was tested, and the inhibition was “Active”.
In the case of `CCCCCC(=O)O[C@H]1CC[C@]2(C)[C@H]3C[C@@H](O)[C@@H]4[C@@H]([C@]5(C)CC[C@@H](C(C)(C)O)O5)CC[C@@]4(C)[C@]3(C)CC[C@H]2C1(C)C`, the inhibition is reported as “Active”.
With `CC(C)(O)[C@H]1CC[C@@](C)([C@H]2CC[C@]3(C)[C@@H]2[C@H](O)C[C@@H]2[C@@]4(C)CC[C@H](O)C(C)(C)[C@@H]4CC[C@]23C)O1` the inhibition was “Active”.
`CC(C)(O)[C@@H]1CC[C@@](C)([C@H]2CC[C@]3(C)[C@@H]2[C@H](O)C[C@@H]2[C@@]4(C)CCC(=O)C(C)(C)[C@@H]4CC[C@]23C)O1` was tested, and the inhibition was “Active”.
`CC(C)(O[Si](C)(C)C(C)(C)C)[C@H]1CC[C@@](C)([C@H]2CC[C@]3(C)[C@@H]2[C@H](O)C[C@@H]2[C@@]4(C)CC[C@H](O)C(C)(C)[C@@H]4CC[C@]23C)O1` was tested, and the inhibition was “inactive”.
For `CC(C)(O)[C@H]1CC[C@@](C)([C@H]2CC[C@]3(C)[C@@H]2C(=O)C[C@@H]2[C@@]4(C)CC[C@H](O)C(C)(C)[C@@H]4CC[C@]23C)O1`, the inhibition was “Active”.
With `CCCCCC(=O)O[C@H]1CC[C@]2(C)[C@H]3C[C@@H](O)[C@@H]4[C@@H]([C@]5(C)CC[C@H](C(C)(C)O)O5)CC[C@@]4(C)[C@]3(C)CC[C@H]2C1(C)C` the inhibition was “Active”.
In the case of `CC(C)(O)[C@H]1CC[C@@](C)([C@H]2CC[C@]3(C)[C@@H]2[C@H](O)C[C@@H]2[C@@]4(C)CC[C@@H](N)C(C)(C)[C@@H]4CC[C@]23C)O1`, the inhibition is reported as “Active”.
